This passage reports IC50, inhibition and Activity results from ChEMBL document CHEMBL4610005, “Discovery of a new class of PROTAC BRD4 degraders based on a dihydroquinazolinone derivative and lenalidomide/pomalidomide” (Bioorg Med Chem, 2020).

Assay [1] concerns the target T1, Bromodomain-containing protein 4 (Homo sapiens, UniProt O60885).
Assay [2] deals with T1, Bromodomain-containing protein 4. The conditions noted are these: at 500 nM.
In another assay the test system is HL-60. Put plainly: Antiproliferative activity against human HL60 cells assessed as reduction in cell viability at 2.5 uM incubated for 72 hrs by cell titer glo assay. Format: functional, cell-based. The method in brief: (§1)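 Cells seeded and held 24 h at 37 °C, 5% CO2, then exposed to compound at a single 2.5 μM for 72 h under the same conditions. Viability was read by CellTiter-Glo luminescence after 10 min shaking and 2 min signal stabilisation at room temperature. Percent inhibition is the mean of three independent experiments.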

A further assay concerns Raji. Put plainly: Antiproliferative activity against human Raji cells assessed as reduction in cell viability at 2.5 uM incubated for 72 hrs by cell titer glo assay. The class given is functional, cell-based. The method in brief: as §1
Assay [3] relates to THP-1. Put plainly: Antiproliferative activity against human THP1 cells assessed as reduction in cell viability at 2.5 uM incubated for 72 hrs by cell titer glo assay. Format: functional, cell-based. The method in brief: as §1
The subject of assay [4] is THP-1. The experiment in a line: Antiproliferative activity against human THP1 cells assessed as reduction in cell viability incubated for 72 hrs by cell titer glo assay. Format: functional, cell-based. The conditions noted are these: THP-1, 72 h. The method in brief: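 THP-1 cells were seeded and held 24 h at 37 °C, 5% CO2, then given serially diluted compound in medium for 72 h. Proliferation was read by CellTiter-Glo luminescence. IC50 was fitted from the dose-response and reported as mean ± SD of three independent assays.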

In assay [5] the target is T2, Protein cereblon/Bromodomain-containing protein 4 (Homo sapiens) (UniProt O60885+Q96SW2). The experiment in a line: Protac activity at CRBN/BRD4 in human THP1 cells assessed as increase in BRD4 degradation at 3 uM incubated for 3 hrs by Western blot analysis. Format: cell-based. Conditions: THP-1. The method in brief:
(§2)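 THP-1 cells were plated at 2×10^6 cells/well and treated for 3 h. Lysis was in RIPA buffer with protease inhibitors. 30 μg of lysate per lane was run on SDS-PAGE and blotted to PVDF. Membranes were probed with antibodies to BRD4 and c-Myc, with GAPDH as loading control.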

Assay [6] deals with T2, Protein cereblon/Bromodomain-containing protein 4 (Homo sapiens). The experiment in a line: Protac activity at CRBN/BRD4 in human THP1 cells assessed as decrease in c-Myc suppression at 1 uM incubated for 3 hrs by Western blot analysis. The class given is cell-based. Conditions: THP-1. The method in brief: as §2
Assay [7] has as its target T1, Bromodomain-containing protein 4. The source holds these as a separate data set.

SMILES strings stand for the structures. Active and inactive are the calls of the source. The rule behind the calls is not given here.

T2 sequence (Q96SW2 whole entry, looked up, other chains not shown): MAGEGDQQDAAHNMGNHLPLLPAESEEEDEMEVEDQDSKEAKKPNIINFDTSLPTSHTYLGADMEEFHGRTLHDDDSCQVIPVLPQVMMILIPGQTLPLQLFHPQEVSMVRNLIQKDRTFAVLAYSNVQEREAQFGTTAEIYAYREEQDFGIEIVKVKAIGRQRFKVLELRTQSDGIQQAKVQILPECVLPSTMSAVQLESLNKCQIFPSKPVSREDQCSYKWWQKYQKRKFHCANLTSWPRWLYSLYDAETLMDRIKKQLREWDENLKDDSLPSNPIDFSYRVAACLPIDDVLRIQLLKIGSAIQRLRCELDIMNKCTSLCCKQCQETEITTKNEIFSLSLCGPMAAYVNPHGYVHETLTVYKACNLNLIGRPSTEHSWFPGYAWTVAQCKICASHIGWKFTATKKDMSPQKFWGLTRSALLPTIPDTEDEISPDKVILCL

In turn, `Cc1noc(C)c1-c1ccc2c(c1)C(c1ccccc1)N(CC(=O)NCCCCC(=O)Nc1cccc3c1CN(C1CCC(=O)NC1=O)C3=O)C(=O)N2C` (stereo unspecified) returned an IC50 in assay [1] of 134 nM. Also, in assay [2], the inhibition stood at 91%.
Take `Cc1noc(C)c1-c1ccc2c(c1)C(c1ccccc1)NC(=O)N2C` (stereo unspecified): the figures for the half-maximal inhibitory concentration (IC50) (in [1]; in the assay on THP-1 [4]) were 46.4 nM and 3260 nM, respectively. The inhibition result with HL-60, with Raji and in the assay with THP-1 [3] was “Active” each time. In assay [5], the outcome was inactive. The compound further showed an inhibition in assay [2] of 100%.
In assay [1], `Cc1noc(C)c1-c1ccc2c(c1)C(c1ccccc1)N(Cc1cn(CCOCCOCC(=O)Nc3cccc4c3CN(C3CCC(=O)NC3=O)C4=O)nn1)C(=O)N2C` (stereo unspecified) displayed an IC50 of 15.4 nM. Further, the inhibition result in the assay with HL-60, in the assay on Raji and in the assay on THP-1 [3] was “Active” in each case. Moreover, the inhibition in [2] was 100%.
`Cc1noc(C)c1-c1ccc2c(c1)C(c1ccccc1)N(Cc1cn(CCOCC(=O)Nc3cccc4c3CN(C3CCC(=O)NC3=O)C4=O)nn1)C(=O)N2C` (stereo unspecified): the values for the IC50 (in [1]; with THP-1 [4]) were 14.2 nM and 1830 nM, respectively. Further, the inhibition entry in the assay on HL-60, in the assay on Raji and in the assay on THP-1 [3] was “Active” in each case. The inhibition in assay [2] worked out at 99%.
`Cc1noc(C)c1-c1ccc2c(c1)C(c1ccccc1)N(CC(=O)NCCCCCC(=O)Nc1cccc3c1CN(C1CCC(=O)NC1=O)C3=O)C(=O)N2C` (stereo unspecified) registered an IC50 in assay [1] of 99.1 nM. The compound also displayed an inhibition in [2] of 98%.
On the same counts, the results for `Cc1noc(C)c1-c1ccc2c(c1)C(c1ccccc1)N(CC(=O)NCCCCCCC(=O)Nc1cccc3c1CN(C1CCC(=O)NC1=O)C3=O)C(=O)N2C` (stereo unspecified) are 80.6 nM and 100%.
Regarding `Cc1noc(C)c1-c1ccc2c(c1)C(c1ccccc1)N(Cc1cn(CCOCC(=O)Nc3cccc4c3C(=O)N(C3CCC(=O)NC3=O)C4=O)nn1)C(=O)N2C` (stereo unspecified), the results for the IC50 (in [1]; with THP-1 [4]) were 41.8 nM and 810 nM, respectively. In addition, the inhibition entry with HL-60, in the assay with Raji and in the assay on THP-1 [3] was “Active” each time. In assay [6], the outcome was Active. The inhibition in assay [2] is 99%.
As to `Cc1noc(C)c1-c1ccc2c(c1)C(c1ccccc1)N(Cc1cn(CCOCCOCC(=O)Nc3cccc4c3C(=O)N(C3CCC(=O)NC3=O)C4=O)nn1)C(=O)N2C` (stereo unspecified), the IC50 turned out to be 67.7 nM in [1] and 1660 nM in the assay on THP-1 [4]. Moreover, the inhibition entry with HL-60, with Raji and with THP-1 [3] was “Active” throughout. In addition, the inhibition in assay [2] was determined as 93%.
As to `Cc1sc2c(c1C)C(c1ccc(Cl)cc1)=N[C@@H](CC(=O)OC(C)(C)C)c1nnc(C)n1-2`, the inhibition result with HL-60, in the assay with Raji and in the assay with THP-1 [3] was “Active” throughout.
As to `Cc1noc(C)c1-c1ccc2c(c1)C(c1ccccc1)N(CC(=O)NCCC(=O)Nc1cccc3c1CN(C1CCC(=O)NC1=O)C3=O)C(=O)N2C` (stereo unspecified), the IC50 in [1] was found to be 132 nM. The inhibition in assay [2] was 94%.
In the case of `Cc1noc(C)c1-c1ccc2c(c1)C(c1ccccc1)N(Cc1cn(CCOCCOCCOCC(=O)Nc3cccc4c3C(=O)N(C3CCC(=O)NC3=O)C4=O)nn1)C(=O)N2C` (stereo unspecified), the IC50 came out at 68.5 nM in [1] and 1750 nM in the assay with THP-1 [4]. Moreover, the inhibition result in the assay with HL-60, with Raji and in the assay on THP-1 [3] was “Active” in each case. Moreover, the inhibition in assay [2] came to 86%.
For `Cc1noc(C)c1-c1ccc2c(c1)C(c1ccccc1)N(CC(=O)NCCCC(=O)Nc1cccc3c1CN(C1CCC(=O)NC1=O)C3=O)C(=O)N2C` (stereo unspecified), the 50% inhibitory concentration (IC50) in assay [1] came to 138 nM. The compound also displayed an inhibition in assay [2] of 89%.
For `Cc1noc(C)c1-c1ccc2c(c1)C(c1ccccc1)N(CCCCCCC(=O)Nc1cccc3c1CN(C1CCC(=O)NC1=O)C3=O)C(=O)N2C` (stereo unspecified), in that order: 118 nM and 96%.
The compound `Cc1noc(C)c1-c1ccc2c(c1)C(c1ccccc1)N(Cc1cn(CCOCCOCCOCC(=O)Nc3cccc4c3CN(C3CCC(=O)NC3=O)C4=O)nn1)C(=O)N2C` (stereo unspecified) had an IC50 in assay [1] of 22.1 nM. For the same compound, the inhibition entry in the assay on HL-60, with Raji and with THP-1 [3] was “Active” throughout. The inhibition in [2] came to 100%.
Regarding `Cc1noc(C)c1-c1ccc2c(c1)C(c1ccccc1)N(C)C(=O)N2` (stereo unspecified), the IC50 in assay [7] was 44 nM.
In assay [1], `Cc1noc(C)c1-c1ccc2c(c1)C(c1ccccc1)N(Cc1cn(CCOCCOCCOCCOCC(=O)Nc3cccc4c3C(=O)N(C3CCC(=O)NC3=O)C4=O)nn1)C(=O)N2C` (stereo unspecified) gave an IC50 of 173 nM. In assay [2], this compound returned an inhibition of 60%.
`Cc1noc(C)c1-c1ccc2c(c1)C(c1ccccc1)N(Cc1cn(CCOCCOCCOCCOCC(=O)Nc3cccc4c3CN(C3CCC(=O)NC3=O)C4=O)nn1)C(=O)N2C` (stereo unspecified) yielded an IC50 in assay [1] of 22.6 nM. The inhibition entry in the assay on HL-60, in the assay with Raji and with THP-1 [3] was “Active” throughout. The inhibition in assay [2] was 100%.
For the compound `Cc1noc(C)c1-c1ccc2c(c1)C(c1ccccc1)N(CCCCC(=O)Nc1cccc3c1CN(C1CCC(=O)NC1=O)C3=O)C(=O)N2C` (stereo unspecified), inhibition in assay [1] was half-maximal at 144 nM (IC50). In assay [2], the inhibition is 90%.
For `Cc1noc(C)c1-c1ccc2c(c1)C(c1ccccc1)N(CC(=O)NCCCCCCCC(=O)Nc1cccc3c1CN(C1CCC(=O)NC1=O)C3=O)C(=O)N2C` (stereo unspecified), the midpoint of inhibition in assay [1], the IC50, lay at 68.3 nM. In addition, the inhibition in assay [2] is 96%.
For `Cc1noc(C)c1-c1ccc2c(c1)C(c1ccccc1)N(CCCCCC(=O)Nc1cccc3c1CN(C1CCC(=O)NC1=O)C3=O)C(=O)N2C` (stereo unspecified), in that order: 135 nM and 93%.
